Converted amounts (≈) assume the structure as drawn. The source made the active and inactive calls. The rule behind the calls is not given here.

The nature of data set [1]: Cytotoxicity against human HepG2(2.2.15) cells. The format is cell-based. The gist of the method: (§1)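 Run in cultures of 2.2.15 cells. Inhibition of HBV replication reported as EC50 and EC90, and cytotoxicity in the same cells as CC50, all in µg/mL. A selectivity index was taken from cytotoxic and antiviral concentrations.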
In data set [2] the test system is Mycobacterium tuberculosis. Briefly: Antituberculosis activity against Mycobacterium tuberculosis. Format: functional, organism-based.
Data set [3] concerns Hepatitis B virus. The data set can be described thus: Antiviral activity against Hepatitis B virus replication in human HepG2(2.2.15) cells. Format: functional, organism-based. The method in brief: as §1
For data set [4], the system named is Plasmodium falciparum. Briefly: Antimalarial activity against Plasmodium falciparum W2. Format: functional.
For data set [5], the system named is Plasmodium falciparum. Briefly: Antimalarial activity against Plasmodium falciparum D6. The format is functional.
The subject of data set [6] is Staphylococcus aureus. Briefly: Antibacterial activity against Staphylococcus aureus. The format is functional.
The subject of data set [7] is Cryptococcus neoformans. Briefly: Antifungal activity against Cryptococcus neoformans. The format is functional.
Data set [8] concerns Candida albicans. Briefly: Antifungal activity against Candida albicans. Format: functional.
Data set [9] deals with Staphylococcus aureus. Briefly: Antibacterial activity against methicillin-resistant Staphylococcus aureus. The format is functional.

With `CC(C)=CCC[C@H](C)c1cc([N+](=O)[O-])c(C)cc1O`, half-maximal cytotoxicity in [1] (CC50) was put at 39 µg/mL (≈ 148 µM). Further, the outcome in data set [2] was inactive. Also, in [3], the midpoint of the response, the EC50, lay at 61 µg/mL (≈ 232 µM) and the EC90 (in general, the point of the concentration-response curve where the effect stands at 90%) was 203 µg/mL (≈ 771 µM).

For the molecule `Cc1ccc([C@@H](C)CCC[C@@H](C)C(=O)O)c(O)c1`, the outcome in data set [2] was inactive.

Consider `C/C(C=O)=C\CC[C@H](C)c1ccc(CO)cc1O`, for which the result in [2] was inactive.

Take `Cc1ccc([C@@H](C)CCC[C@@H](C)CO)c(O)c1`: the outcome in data set [2] was inactive.

As to `CC(C)=CCC[C@H](C)c1ccc(CO)cc1O`, in [2], the result was inactive. The figures for the MIC in data set [4] and in data set [5] were 2.9 µg/mL (≈ 12.4 µM) and 3.8 µg/mL (≈ 16.2 µM), respectively.

Consider `Cc1ccc([C@@H](C)CCC[C@H](C)CO)c(O)c1`, for which the result in [2] was inactive.

Turning to `Cc1ccc([C@@H](C)CCCC(C)(C)O)c(O[C@H]2O[C@H](CO)[C@@H](O)[C@H](O)[C@H]2O)c1`, the outcome in data set [2] was inactive.

With `CC(C)=CCC[C@H](C)c1ccc(C)cc1OC(=O)c1ccncc1`, the result in data set [2] was inactive.

For `Cc1ccc([C@@H](C)CCCC(C)(C)O)c(OC(=O)c2ccncc2)c1`, the outcome in data set [2] was inactive.

Regarding `C/C(=C\CC[C@H](C)c1ccc(CO)cc1O)CO`, the result in [2] was inactive.

Regarding `CC(C)=CCC[C@H](C)c1ccc(C)cc1O[C@H]1O[C@H](CO)[C@@H](O)[C@H](O)[C@H]1O`, in [2], the result was inactive.

`Cc1ccc([C@@H](C)CCC[C@H](C)C(=O)O)c(O)c1`: the outcome in data set [2] was inactive.

In the case of `C/C(=C\CC[C@H](C)c1ccc(C)cc1O)CO`, in data set [2], the outcome was inactive.

For the molecule `Cc1ccc([C@@H](C)CCCC(C)(C)O)c(O)c1`, the outcome in data set [2] was inactive.

With `Cc1ccc([C@@H](C)CC[C@@H](O)C(C)(C)O)c(O)c1`, in [2], the result was inactive.

With `Cc1ccc([C@@H](C)CC[C@H](O)C(C)(C)O)c(O)c1`, the result in data set [2] was inactive.

Turning to `Cc1ccc([C@@H](C)CCCC(C)C(=O)O)c(O)c1` (some centres not stated), the result in data set [2] was inactive.

Consider `CC(C)=CCC[C@H](C)c1ccc(C)cc1O`, for which the MBC in data set [6] and in data set [9] was 12.5 µg/mL (≈ 57.3 µM) in each case. Also, the MIC (in general, the least concentration at which growth counts as inhibited) in data set [6] is 7.5 µg/mL (≈ 34.4 µM); in data set [7] it was 7.5 µg/mL (≈ 34.4 µM); in [4] it was 1.8 µg/mL (≈ 8.24 µM); in [8] it was 7.5 µg/mL (≈ 34.4 µM); in data set [9], 7.5 µg/mL (≈ 34.4 µM); in data set [5], 3.6 µg/mL (≈ 16.5 µM). Besides, the MFC in data set [7] and in data set [8] was 12.5 µg/mL (≈ 57.3 µM) in each case. The outcome in data set [2] was inactive.

On to `Cc1ccc([C@@H](C)CCC(=O)O)c(O)c1`, for which, in [2], the outcome was inactive.

For the molecule `Cc1ccc([C@@H](C)CCCC(C)CO)c(O)c1` (some centres not stated), the outcome in data set [2] was inactive.

With `Cc1ccc([C@@H](C)CCC(=O)C(C)(C)O)c(O)c1`, the result in [2] was inactive.

Take `CC(C)=CCC[C@H](C)c1ccc(C)c([N+](=O)[O-])c1O`: the result in [2] was inactive.

The values above are taken from ChEMBL document CHEMBL1150127, “Microbial and chemical transformation studies of the bioactive marine sesquiterpenes (S)-(+)-curcuphenol and -curcudiol isolated from a deep reef collection of the Jamaican sponge Didiscus oxeata” (J Nat Prod, 2002).
